Columns and labels:
[1] = test system: HeLa; assay: Induction of apoptosis in human HeLa cells assessed as late apoptotic cells at 200 nM preincubated for 3 hrs followed by 54 J/cm2 light irradiation and measured after 24 hrs by Annexin-V-FITC/propidium iodide staining based flow cytometry (reference value: 5.92%); type: functional
How it was run: (§1)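 HeLa cells in six-well plates were exposed to compound for 3 h, irradiated (λ > 590 nm), and incubated 24 h at 37 °C. Cells were then harvested, washed with PBS, and stained with annexin V-FITC/PI for 20 min at room temperature before immediate flow cytometry. Untreated, unirradiated cells served as control.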

[2] = Drug uptake in human HeLa cells xenografted Balb/c nu/nu mouse heart at 2 mg/kg, iv measured after 3 hrs by fluorescence imaging analysis; type: ADME, organism-based; details: in vivo
How it was run: (§2)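 Female Balb/c nu/nu mice bore subcutaneous HeLa tumors (5×10^6 cells, right back) and received 2 mg/kg via tail vein. Living mice were imaged under isoflurane at time points (ex 680/em 720 nm, 1 s exposure). At set times mice were euthanized and heart, liver, spleen, lungs, kidneys and tumor imaged ex vivo; ROI quantified, mean ± SD, n = 3.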

[3] = Drug uptake in Balb/c nu/nu mouse xenografted with human HeLa cells at 2 mg/kg, iv measured up to 3 hrs by fluorescence imaging analysis; type: ADME, organism-based; details: in vivo; how it was run: as §2
[4] = test system: HeLa; assay: Induction of apoptosis in human HeLa cells assessed as necrotic cells at 40 nM preincubated for 3 hrs followed by 54 J/cm2 light irradiation and measured after 24 hrs by Annexin-V-FITC/propidium iodide staining based flow cytometry (reference value: 2.8%); type: functional; how it was run: as §1
[5] = Stability of the compound in acetonitrile assessed as compound degradation under dark condition; type: physicochemical
[6] = Drug uptake in lysosomes of human HeLa cells at 5 uM incubated for 2 hrs under dark condition by Lyso tracker green dye based laser confocal microscopic analysis; type: ADME, subcellular, Lysosome
How it was run: (§3)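 HeLa cells adhered overnight on glass-bottom dishes and were loaded with 5 μM compound in the dark for 2 h. After PBS washes, cells were stained with Mito-Tracker Green FM 250 nM for 30 min, Lyso-Tracker Green 160 nM for 30 min, or ER-Tracker Green 2 μM for 45 min. Confocal imaging: trackers excited at 488 nm, collected 500–560 nm; compound excited at 633 nm, collected 650–740 nm.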

[7] = Induction of singlet oxygen generation in isopropanol assessed as relative rate of DPBF degradation to MB at 1 uM irradiated with 90 mW/cm2 halogen light; type: functional
How it was run: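 Singlet oxygen generation measured with 1,3-diphenylisobenzofuran (DPBF) as scavenger. The decrease in DPBF absorbance at 411 nm was monitored over time during light irradiation, and the photodegradation rate was calculated.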

[8] = Drug uptake in endoplasmic reticulum of human HeLa cells at 5 uM incubated for 2 hrs under dark condition by ER tracker green dye based laser confocal microscopic analysis; type: ADME, subcellular; how it was run: as §3

Drug uptake [2]: Active
Drug uptake [3]: Active
Stabilty [5]: Unstable
Drug uptake [6]: Active
Drug uptake [8]: Active
Compound: COc1ccc(C2=[N+]3C(=Nc4c(-c5ccccc5)cc(-c5ccc(OC)cc5)n4[B-]3(F)F)C(c3ccccc3)=C2I)cc1
Activity [1]: 8.6%
Activity [4]: 1.73%
fold change (FC) [7]: 7.3

Reference: ChEMBL document CHEMBL4725347, “Discovery of a Monoiodo Aza-BODIPY Near-Infrared Photosensitizer: in vitro and in vivo Evaluation for Photodynamic Therapy” (J Med Chem, 2020)
